Laboratory results taken from PubChem BioAssay AID652163 (Broad Institute, 2013).
Values joined by “and” are separate entries in the source; they are usually repeats but may differ in a detail not shown here. Identical values can stand only once. Hit rate of the full screen: of about 360,000 compounds, about 500 (0.14%) were called active. The list comes from a sample in which actives are over-represented; it also holds similar structures and randomly drawn compounds. Values without a mark were called inactive.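 The calls were made as follows: active = mean inhibition of at least 70% across replicates, with every replicate also reaching that level; inconclusive = mean inhibition reaches 70% but some replicates fall short; inactive = mean inhibition below 70%.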

molecular target: Protein S100-A4 (Homo sapiens) (UniProt P26447); assay: inhibitors of S100A4-myosin IIA peptide binding, primary screen, biochemical, fluorescence polarization, TAMRA-MyoIIA peptide (AID 652163); details: at 10.7 µM, active compounds read high
Sequence (P26447 whole entry, looked up): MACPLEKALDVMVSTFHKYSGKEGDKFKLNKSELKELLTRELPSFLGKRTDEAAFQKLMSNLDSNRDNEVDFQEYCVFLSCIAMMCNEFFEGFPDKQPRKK
In short: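 Material: S100A4 monomer (human). Medium: Calcium-containing HEPES buffer, pH 7.2. Probe or stimulus: labelled myosin peptide probe, 5 nM. Compound dosing: one concentration per compound. Timing: polarization read 5 min after assay mix addition, stable 5–60 min. Benchmarks: DMSO as neutral control, TFP as positive control.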

| SMILES | inhibition |
| --- | --- |
| COC(=O)c1c(NC(=O)C2CC(C)=C(C)CC2C(=O)O)sc2c1CCCCC2 (stereo not drawn) | -3.38% |
| Cc1noc(C)c1NC(=O)Nc1ccc2c(c1)C(=O)N([C@H](C)CO)C[C@H](C)[C@@H](CN(C)S(C)(=O)=O)OCCCC[C@H](C)O2 | 7.29% |
| C[C@H]1CN([C@@H](C)CO)C(=O)c2cccc(NC(=O)Nc3ccc(C(F)(F)F)cc3)c2O[C@H]1CN(C)CC1CCCCC1 | 0.766% |
| C/C=C/c1ccc([C@H]2[C@@H](CO)N[C@@H]2CN(CC)C(=O)CN2CCOCC2)cc1 | -4.11% |
| COc1ccc(C(=O)Nc2ccc3c(c2)OC[C@H](C)N(C(C)=O)C[C@@H](C)[C@@H](OC)CN(C)C3=O)cc1 | -16% |
| C[C@H]1CN([C@@H](C)CO)C(=O)c2cccc(NC(=O)c3ccncc3)c2O[C@@H]1CN(C)C | 1.35% |
| O=C(C[C@H]1CC[C@@H]2[C@H](COC[C@H](O)CN2CCC(F)(F)F)O1)NCC1CC1 | -3.95% |
| Cc1noc(C)c1S(=O)(=O)N(C)C[C@@H]1OCCCC[C@H](C)Oc2ccc(NC(=O)NC3CCCCC3)cc2C(=O)N([C@@H](C)CO)C[C@H]1C | -8.81% |
| COc1cccc(C(=O)Nc2ccc3c(c2)C(=O)N(C)[C@H]2CC[C@@H](CC(=O)N[C@H](C)c4ccccc4)O[C@H]2CO3)c1 | -0.71% |
| C/C=C/c1ccccc1[C@@H]1[C@@H](CO)N(S(=O)(=O)c2cccc(F)c2)[C@H]1C#N | 15.1% |
| C[C@@H]1CCCCO[C@@H](CN(C)C(=O)C2CCCCC2)[C@@H](C)CN([C@H](C)CO)C(=O)c2cc(NC(=O)c3ccccc3)ccc2O1 | 5.47% |
| Cc1cccc(CN(C)C[C@H]2OCc3cn(nn3)CCCC(=O)N([C@@H](C)CO)C[C@H]2C)c1 | -6.24% |
| C[C@@H]1CN([C@H](C)CO)C(=O)c2cc(NC(=O)CCCCCC(=O)Nc3ccccc3N)ccc2O[C@H]1CN(C)C(=O)Nc1ccc(C(F)(F)F)cc1 | -13% |
| COc1ccc(S(=O)(=O)Nc2ccc3c(c2)C(=O)N([C@@H](C)CO)C[C@H](C)[C@H](CN(C)Cc2ccc4c(c2)OCO4)OCCCC[C@H](C)O3)cc1 | -9.48% |
| CCCN(C)C[C@@H]1Oc2cc(C#Cc3ccc(F)cc3)ccc2S(=O)(=O)N([C@H](C)CO)C[C@H]1C | -10.2% |
| CN(C)C(=O)c1ccc(-c2ccc([C@@H]3[C@H](C#N)N(C(=O)C4CC4)[C@H]3CO)cc2)cc1 | -6.47% |
| O=C(O)CSc1c2c(nc3cc(C(=O)Nc4cccc(C(F)(F)F)c4)ccc13)CCCC2 | 71.4% (active) |
| CO[C@@H]1CN(C)C(=O)c2cc(NC(=O)Nc3ccc4c(c3)OCO4)ccc2OC[C@@H](C)NC[C@@H]1C | -4.97% |
| COc1cccc(C(=O)Nc2ccc3c(c2)OC[C@H](C)NC[C@H](C)[C@H](OC)CN(C)C3=O)c1 | -5.1% |
| COCC#Cc1ccc([C@@H]2[C@H]3CN(C(=O)C4CCOCC4)CC(=O)N3[C@H]2CO)cc1 | 10.1% |
| CN1CCN(C(=O)C[C@H]2CC[C@H]3[C@@H](COC[C@H](O)CN3C(=O)c3ccc(F)cc3)O2)CC1 | -6.97% |

| SMILES | inhibition |
| --- | --- |
| CC(C)C#Cc1ccc2c(c1)O[C@@H](CN(C)C(=O)NC(C)C)[C@H](C)CN([C@H](C)CO)S2(=O)=O | 106% (active) |
| C[C@@H]1CN([C@@H](C)CO)C(=O)c2cc(C3=CCCC3)cnc2O[C@H]1CN(C)Cc1ccccc1F | 0.298% |
| O=C(C[C@@H]1CC[C@@H]2[C@H](COC[C@H](O)CN2C(=O)c2ccc3c(c2)OCO3)O1)NC1CCCC1 | 6.17% |
| O=C(N[C@H]1CC[C@@H](CCNS(=O)(=O)Cc2ccccc2)O[C@H]1CO)c1ccccc1F | 106% (active) |
| C[C@@H]1CCCCO[C@@H](CN(C)C(=O)Cc2ccccc2)[C@H](C)CN([C@@H](C)CO)C(=O)c2cc(NC(=O)Nc3ccc4c(c3)OCO4)ccc2O1 | 121% (active) |
| COc1ccc(CN(C)C[C@H]2Oc3ccc(NC(=O)Cn4cnnn4)cc3CC(=O)N([C@@H](C)CO)C[C@@H]2C)cc1 | 6.98% |
| CN1C(=O)c2cc(NC(=O)C3CCOCC3)ccc2OC[C@@H]2O[C@H](CC(=O)NCc3ccccc3F)CC[C@H]21 | 4.38% |
| Cc1cccc(S(=O)(=O)N2C[C@H]3[C@@H](c4ccccc42)[C@H](CO)N3Cc2ccc3c(c2)OCO3)c1 | 7.88% |
| N#C[C@@H]1[C@@H](c2ccccc2)[C@@H](CO)N1C(=O)c1cc(Cl)cc(Cl)c1 | 3% |
| NCC[C@H]1CC[C@H](NC(=O)C2CC2)[C@@H](CO)O1 | 4.1% |
| COCCNC(=O)[C@H]1[C@H](CO)[C@H]2Cn3c(ccc(-c4ccccc4F)c3=O)[C@H]2N1C(=O)C1CCC1 | -0.238% |
| CO[C@H]1CN(C)C(=O)c2cc(NC(=O)C3CC3)ccc2OC[C@H](C)N(Cc2ccccc2)C[C@H]1C | 3.65% |
| C[C@H]1CCCCO[C@@H](CN(C)C(=O)C2CCCCC2)[C@@H](C)CN([C@@H](C)CO)C(=O)c2cc(NS(=O)(=O)c3cccs3)ccc2O1 | -3.65% |
| Cc1noc(C)c1S(=O)(=O)N(C)C[C@H]1OCCCC[C@H](C)Oc2ccc(NS(=O)(=O)c3ccccc3)cc2C(=O)N([C@H](C)CO)C[C@@H]1C | 106% (active) |
| O=C(NC1CCCCC1)[C@@H]1[C@@H](CO)[C@@H]2Cn3c(cccc3=O)[C@@H]2N1C(=O)CC1CC1 | 1.5% |
| C[C@H]1CN([C@@H](C)CO)C(=O)c2cccc(NC(=O)c3cnccn3)c2O[C@H]1CN(C)S(=O)(=O)c1cn(C)cn1 | 2.47% |
| CO[C@@H]1CN(C)C(=O)c2cc(NC(=O)c3cc(C)on3)ccc2OC[C@@H](C)N(C(C)=O)C[C@@H]1C | -1.83% |
| Cc1noc(C)c1S(=O)(=O)Nc1ccc2c(c1)C(=O)N([C@H](C)CO)C[C@H](C)[C@@H](CN(C)C(=O)CCC(F)(F)F)OCCCC[C@H](C)O2 | -11.4% |
| C[C@H]1CN([C@@H](C)CO)C(=O)c2cc(-c3cccc(F)c3)cnc2O[C@@H]1CN(C)C(=O)c1ccccn1 | 1.67% |
| CO[C@@H]1CN(C)C(=O)c2cc(NC(=O)C3CCC3)ccc2OC[C@H](C)N(C(=O)CN(C)C)C[C@@H]1C | 1.09% |
| C[C@H](CO)N1C[C@H](C)[C@@H](CN(C)CC2CC2)Oc2ccc(NC(=O)CCCN(C)C)cc2CC1=O | -0.322% |

| SMILES | inhibition |
| --- | --- |
| COc1ccc(NC(=O)N[C@H]2CC[C@@H](CCNS(=O)(=O)c3cccc(Cl)c3)O[C@H]2CO)cc1 | 18.1% |
| CCCC#Cc1ccc([C@@H]2[C@@H](CO)N3C(=O)CN(C(=O)Nc4ccc(F)cc4)C[C@@H]23)cc1 | 5.06% |
| COC(=O)c1cc2c(c3c4ccccc4n(S(=O)(=O)c4cccc(C)c4)c13)C(=O)N(Cc1ccccc1)C2 | -0.199% |
| Cn1cnc(S(=O)(=O)N2C[C@H](O)COC[C@@H]3O[C@H](CC(=O)NC4Cc5ccccc5C4)CC[C@H]32)c1 | 2.44% |
| CO[C@H]1CN(C)C(=O)c2ccc(NC(=O)c3nc4ccccc4s3)cc2OC[C@H](C)N(Cc2cccnc2)C[C@@H]1C | -1.61% |
| CN(C)C(=O)c1cccc(-c2ccc(C3[C@H]4CNC[C@@H]3N4C(=O)Nc3ccccc3F)cc2)c1 (stereo partly drawn) | -26.3% and -7.38% |
| CNS(=O)(=O)c1ccc2c(c1)[nH]c(=S)n2C | 82.4% (active) |
| Cc1ccc(CN(C)C[C@H]2OCc3cn(nn3)CCCC(=O)N([C@@H](C)CO)C[C@H]2C)cc1 | -1.4% |
| C[C@H](O)C#Cc1ccc2c(c1)O[C@H](CN(C)Cc1ccccn1)[C@H](C)CN([C@H](C)CO)S2(=O)=O | -12.6% |
| COc1cccc(-c2ccc3n(c2=O)C[C@H]2[C@H](CO)[C@@H](C(=O)NC4CCCC4)[C@@H]3N2C)c1 | 6.59% |
| C[C@H]1CN([C@@H](C)CO)C(=O)c2cccc(NC(=O)Nc3ccccc3)c2O[C@H]1CN(C)Cc1ccc(Oc2ccccc2)cc1 | -8.88% |
| C[C@@H]1CN([C@H](C)CO)C(=O)c2cc(NC(=O)c3ccncc3)ccc2O[C@H]1CN(C)Cc1ccc(Oc2ccccc2)cc1 | 1.42% |
| C[C@H](CO)N1C[C@H](C)[C@@H](CN(C)C(=O)NC2CCCCC2)Oc2ccc(NC(=O)c3ccncc3)cc2CC1=O | 5.06% |
| C[C@H](CO)N1C[C@H](C)[C@@H](CN(C)C(=O)Nc2ccccc2)Oc2ncc(C3=CCCC3)cc2C1=O | 2.15% |
| C[C@H]1CN([C@@H](C)CO)C(=O)Cc2cc(NS(=O)(=O)c3cn(C)cn3)ccc2O[C@@H]1CN(C)C(=O)Nc1ccc2c(c1)OCO2 | 1.37% |
| CCn1c(=S)[nH]c2cc(S(=O)(=O)N3CCOCC3)ccc21 | -2.43% |
| COc1ccc(NC(=O)N(C)C[C@@H]2OCCCC[C@@H](C)Oc3ccc(NC(=O)C4CCCCC4)cc3C(=O)N([C@@H](C)CO)C[C@@H]2C)cc1 | 2.51% |
| C[C@@H]1CN([C@@H](C)CO)C(=O)Cc2cc(NC(=O)Nc3cccc4ccccc34)ccc2O[C@H]1CN(C)CC1CCCCC1 | 8.63% |
| CCCNC(=O)N1[C@@H]2CN(C)c3ccccc3[C@@H]2[C@@H]1CO | 7.1% |
| C=C[C@H](OC)[C@@H](O)c1ccc(OC)c(O)c1 | -5.17% |
| CC(C)[C@@H]1COCn2nncc2CCCC(=O)N1 | -3.23% |
